Wnt act = activates Wnt/beta-catenin signaling in a reporter cell assay; activator, plate reader; activation, % at 9.35 µM; 1.2% of 300,000 active; in the data active means activation above about 30%, passing the limit was not always enough; inconclusive means no clear call, values can overlap the other calls;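 further: 0% = neutral control wells and 100% = positive control wells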
CASP6 VEID inh = blocks human caspase-6 cleavage activity. P55212. purified caspase-6, Z-VEID-R110 cleavage fluorescence. inhibition, % at 12.5 µM. 0.53% of 350,000 active;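 active means mean inhibition across replicates at least about 35%, with every replicate also reaching that limit, limit read from the data; inconclusive means only one of the two criteria met; inactive means neither criterion met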;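 further: 0% = median of neutral control wells and 100% = no fluorescence left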
Target sequence (P55212 24-179 limits assumed): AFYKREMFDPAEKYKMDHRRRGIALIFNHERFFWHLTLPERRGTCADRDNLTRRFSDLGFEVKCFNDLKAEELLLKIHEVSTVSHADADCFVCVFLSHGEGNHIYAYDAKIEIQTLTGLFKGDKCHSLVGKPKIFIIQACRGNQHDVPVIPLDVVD
Target sequence (P55212 194-293 limits assumed): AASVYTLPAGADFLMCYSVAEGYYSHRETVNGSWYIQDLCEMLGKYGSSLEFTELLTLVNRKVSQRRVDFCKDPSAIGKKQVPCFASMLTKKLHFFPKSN
esBAF inh = SWI/SNF esBAF complex inhibition. 2% of 350,000 active. reporter increase, % at 12.5 µM. mouse ES cells, Bmi1-luciferase knock-in reporter, 24 h; 100% = twice the neutral-well signal; in the data active means activation above about 40%; inconclusive means no clear call, values can overlap the other calls;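 further: 0% = median of the plate's neutral control wells and 100% = double that signal; a rise in the Bmi1 reporter signal indicates esBAF inhibition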
NSD2 inh = NSD2 (human) methyltransferase inhibition; O96028; NSD2 peptide methylation, AlphaScreen, 120 min; inhibition, % at 12.5 µM; 0.54% of 310,000 active; AID 743445; in the data active means inhibition above about 50%
MITF TRPM1 HTS = increases MITF-driven TRPM1 promoter luciferase signal | SK-MEL-5 TRPM1-promoter luciferase, 24 h; % of positive control, neutral wells = 0 | AID 588334 | 0.75% of 300,000 active | activation, % at 12.5 µM;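 active means mean activation of at least 80% with every replicate also reaching 80%; inconclusive means mean reaches 80% but some replicate falls short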;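 further: 0% = neutral control wells and 100% = parthenolide positive control wells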
XiGFP reactiv = X-chromosome reactivation activator; XiGFP mouse fibroblasts, % GFP-positive cells imaging, 3 d; cells co-treated with 5-aza-dC sensitizer; scaled so ellipticine positive control = 100%; activation, % at 7.58 µM; 0.055% of 360,000 active;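 active means mean normalized replicate activation at least 10% and every replicate at or above 10%; inconclusive means only one of the two criteria met; inactive means mean below 10% and not all replicates reach 10%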;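 further: 0% = median of on-plate neutral control wells and 100% = ellipticine 6 µM median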
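Material: XiGFP fibroblasts, SV40-immortalized. Buffer or medium: DMEM plus 5-aza-dC sensitizer. Compound: single concentration per compound, delivered by pin transfer. Times: 3 days compound exposure. Controls: ellipticine 6 µM.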
Active calls of the source: *; ? = inconclusive; . = no result shown. Only some compounds are listed: those with a hit (about 3% of all), similar ones and a draw of the others.

SMILES | Wnt act | CASP6 VEID inh | esBAF inh | NSD2 inh | MITF TRPM1 HTS | XiGFP reactiv
CSc1nc(-c2ccco2)nn1S(=O)(=O)c1ccc(C)cc1 | 0.5 | 8.6 | 6.2 | . | -7.6 | 0.2
CCN(CC)S(=O)(=O)c1cccc(N=NC2=C(O)CCCC2=O)c1 | -5.7 | . | . | 1.9 | -6.0 | -0.1
C[C@H]1C/C=C\C[C@@H](c2ccc3c(c2)OCO3)NC(=O)[C@H](c2ccccc2)CC(=O)N1 | . | . | . | . | . | -0.1
CN(C)C(=O)C[C@@H]1CC[C@@H]2[C@H](COC[C@H](O)CN2CC2CCCCC2)O1 | . | -2.7 | -1.4 | . | . | 0.0
O=C1C=C(NCCc2cc(Br)c(O)c(Br)c2)C(=O)c2ncccc21 | -6.2 | 96.0* | . | 137.1* | -108.9 | -0.1
CCC(=O)N1[C@H](CO)[C@H](c2ccc(-c3ccccc3OC)cc2)C12CN(C(C)=O)C2 | . | 0.2 | . | . | . | 0.0
O=C(Cc1ccc(Br)cc1)c1ccc(O)cc1O | ? | . | 59.6* | -1.5 | 38.9 | .
Cc1cc[n+](-c2[nH]c(=O)sc2/C=N/NC([S-])=Nc2ccccc2)cc1 | 4.7 | 41.0* | . | 0.3 | -0.2 | 0.0
CCCC12CN3CCN(CC(C3)/C1=N\NC(=O)c1ccccc1N)C2 | 37.3* | . | . | -5.2 | -3.7 | 0.0
O=C(O)c1ccccc1C(=O)Nc1cc(-c2ccccc2)[nH]n1 | -3.5 | 3.5 | -4.6 | 1.1 | -3.5 | 0.6
COCCn1c(C)cc(C(=O)COC(=O)c2ccc([N+](=O)[O-])o2)c1C | 0.1 | 1.8 | -13.0 | 15.1 | -1.1 | 0.0
NC(=O)c1cc(Cc2ccccc2)sc1NC(=O)c1ccco1 | 27.2 | 2.3 | 85.4* | -2.4 | 118.2* | .
Cc1ccc(C(=O)Nc2ccc3c(c2)OCO3)o1 | . | . | 48.2* | -2.2 | 13.2 | .
O=C(N/N=C/c1c[nH]c2ccccc12)c1ccccc1Cl | 4.8 | -1.2 | 21.9 | 0.5 | -4.9 | 0.2
CC(C)NC(=O)N1CC2(C1)[C@H](c1ccccc1)[C@H](CO)N2C(=O)C1CCCC1 | . | -3.1 | . | . | . | 0.3
CC(c1ccccc1)c1nnc(NC(=O)Nc2ccccc2)s1 (configuration not stated) | 0.2 | -1.0 | 8.1 | -0.3 | -11.1 | 0.1
COc1cccc(C(=O)Nc2cccc(C(=O)NC3=NN(c4c(Cl)cc(Cl)cc4Cl)C(=O)C3)c2)c1 | 32.3* | . | 6.2 | 7.1 | . | .
CCn1c(NC(=S)Nc2ccccc2)nc2ccccc21 | 33.0* | . | 1.0 | 0.8 | . | .
COc1ccccc1C(=O)NC1=NCCS1 | . | . | . | 0.9 | . | .
CCCC(=O)N1CC2(C1)CN(C(=O)CC1CC1)[C@@H](CO)c1c2c2ccc(OC)cc2n1C | . | . | . | . | . | 0.3
O=C1N[C@@H](Cc2ccccc2)COCc2cn(nn2)CC[C@@H]1Cc1ccc(Cl)cc1 | . | . | . | . | . | 0.0
Nc1c(C(=O)Nc2ccc3c(c2)OCCO3)nnn1Cc1cccc(Br)c1 | 42.2* | -1.8 | 55.0* | 1.6 | 102.0* | 0.3
CCOC(=O)/C(=N\Nc1ncnc2ccccc12)c1ccc(OC)cc1 | 16.1 | 0.3 | -48.7 | . | 7.7 | 0.3
CCN(CC)S(=O)(=O)c1ccc2oc(Nc3ccccc3)nc2c1 | 9.9 | 4.2 | 70.5* | -0.4 | 41.5 | 0.2
Cc1oc(-c2ccc(-c3ccccc3)cc2)nc1CN(CCO)C(C)C | 11.6 | -1.9 | 59.8* | 2.1 | 36.0 | 0.0
SMILES | Wnt act | CASP6 VEID inh | esBAF inh | NSD2 inh | MITF TRPM1 HTS | XiGFP reactiv
Cc1cc(C)nc(NC(=O)/C=C/c2ccc3c(c2)OCO3)c1 | 44.2* | . | 47.9* | 2.8 | 115.5* | 0.1
COCCCNc1ccn2nc(-c3ccccc3)cc2n1 | -20.6 | 4.5 | -62.0 | 26.1 | . | 0.0
O=C1/C(=C\c2ccco2)SC(=S)N1c1ccc(O)cc1 | 1.1 | 37.7* | . | 10.1 | 6.1 | 0.2
O=c1cc(-c2ccncc2)oc2ccccc12 | 1.5 | . | -12.2 | 1.1 | . | .
O=C(C[C@@H]1CC[C@@H]2[C@H](COC[C@H](O)CN2S(=O)(=O)c2cccc(Cl)c2)O1)N1CCCCC1 | . | . | -3.1 | . | . | 0.2
O=C(NC(=S)Nc1ccccc1)c1ccc(Br)o1 | 49.9* | . | 45.0* | -0.5 | 53.0 | 0.0
Cc1nc(-c2ccc3c(c2)OCCO3)cs1 | -4.2 | 0.2 | . | -2.8 | 38.6 | 0.3
C[C@@H]1CN(C)C(=O)c2cccc(N(C)C)c2O[C@@H]1CN(C)S(C)(=O)=O | . | . | . | . | . | 0.2

Screening data (PubChem)
